As usually defined, the EC50 is the concentration that produces a half-maximal response. Broadly, the Emax is the greatest response seen or fitted, relative to the assay's reference.

Data set [1] addresses T1, Probable G-protein coupled receptor 142 (Homo sapiens, UniProt Q7Z601).
T1 sequence (Q7Z601 whole entry): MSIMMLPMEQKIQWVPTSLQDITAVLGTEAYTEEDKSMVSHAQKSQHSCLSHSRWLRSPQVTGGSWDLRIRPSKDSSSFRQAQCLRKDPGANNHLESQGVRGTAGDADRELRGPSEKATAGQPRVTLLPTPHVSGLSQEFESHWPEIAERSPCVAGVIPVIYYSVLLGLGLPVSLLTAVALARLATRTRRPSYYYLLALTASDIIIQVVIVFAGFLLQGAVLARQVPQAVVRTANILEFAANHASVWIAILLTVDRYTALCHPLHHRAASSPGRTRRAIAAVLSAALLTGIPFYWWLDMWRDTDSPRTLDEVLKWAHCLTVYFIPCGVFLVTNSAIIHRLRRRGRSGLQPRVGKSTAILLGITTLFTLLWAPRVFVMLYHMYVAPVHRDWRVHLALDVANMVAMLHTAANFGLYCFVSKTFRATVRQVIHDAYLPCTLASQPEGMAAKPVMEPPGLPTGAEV
The experiment in a line: Agonist activity at human GPR142 receptor expressed in HEK293 cells assessed as accumulation of inositol phosphate incubated for 1 hr followed by IP1-d2 addition by HTRF assay. The class given is functional, cell-based. In outline:
(§1)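 HEK293 cells stably expressing human GPR142 (DMEM, 10% FBS, 800 ug/mL G418, 37 °C, 5% CO2), seeded 5000 cells/well and left 18 h to attach. Compounds added at 30 uM to 1 nM, 1 h incubation in HBSS (+Ca, +Mg), 0.1% BSA, 50 mM LiCl, 20 mM HEPES pH 7.2. IP-1 HTRF read-out: IP1-d2 then cryptate, 1 h at 25 °C, 665/620 nm ratio converted via IP-1 standard curve; EC50 by 4-parameter logistic fit.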

Data set [2] deals with T2, Probable G-protein coupled receptor 142 (Homo sapiens) (UniProt Q7Z601).
T2 sequence (whole entry): T1 sequence (Q7Z601 whole entry)
The experiment in a line: Agonist activity at human GPR142 receptor expressed in HEK293 cells assessed as accumulation of inositol phosphate at 30 uM to 1 nM incubated for 1 hr followed by IP1-d2 addition by HTRF assay relative to control. The class given is functional, cell-based. In short, it runs like this:
as §1

Data set [3] is described as follows: Drug metabolism in mouse microsomes assessed as drug turnover at 20 uM measured after 30 mins by LCMS analysis. The class given is ADME, Microsome. The settings on record: read-out: Drug metabolism. In short, it runs like this: (§2)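 High-throughput microsomal stability: compound at 20 uM incubated with mouse, rat, dog or human liver microsomes at 37 °C; percent parent remaining measured after 30 min and reported as % turnover.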

The nature of data set [4]: Drug metabolism in rat microsomes assessed as drug turnover at 20 uM measured after 30 mins by LCMS analysis. The class given is ADME, Microsome. To be noted: read-out: Drug metabolism. In short, it runs like this:
as §2

The nature of data set [5]: Drug metabolism in dog microsomes assessed as drug turnover at 20 uM measured after 30 mins by LCMS analysis. The class given is ADME, Canis lupus familiaris, Microsome. The settings on record: read-out: Drug metabolism. In outline:
as §2

Data set [6] in a line: Drug metabolism in human microsomes assessed as drug turnover at 20 uM measured after 30 mins by LCMS analysis. The class given is ADME, Microsome. To be noted: read-out: Drug metabolism. In outline: as §2

For the compound `Cc1nc[nH]c1-c1nnc([C@H]2CCC[C@@H](N(C)C(=O)c3cccc(C(F)(F)F)c3)C2)[nH]1`, the EC50 in data set [1] is 0.076 µM. The Emax in data set [2] amounted to 101%. The metabolised at 0.5 h, 20 µM amounted to 36% in data set [3], 36% in data set [4], 9% in data set [5] and 13% in data set [6].

For `Cc1ncn(CCN2CCOCC2)c1NC(=O)[C@H]1CCC[C@@H](N(C)C(=O)c2cccc(C(F)(F)F)c2)C1`, the EC50 in data set [1] amounted to 0.051 µM. For the same compound, the Emax in data set [2] was determined as 97%. The metabolised at 0.5 h, 20 µM was 67% in data set [3], 63% in data set [4], 19% in data set [5] and 38% in data set [6].

`Cc1ncn(CC(F)F)c1-c1nnc([C@H]2CCC[C@@H](N(C)C(=O)c3cccc(C(F)(F)F)c3)C2)[nH]1`: in data set [1], the EC50 came out at 0.041 µM. Also, the Emax in data set [2] was found to be 109%. Also, the metabolised at 0.5 h, 20 µM was found to be 82% in data set [3], 67% in data set [4], 83% in data set [5] and 90% in data set [6].

Consider `Cc1ncn(C)c1-c1nnc([C@@H]2C[C@H](N(C)C(=O)c3cccc(Cl)c3)CCO2)[nH]1`, for which the metabolised at 0.5 h, 20 µM came out at 17% in data set [3], 15% in data set [4], 16% in data set [5] and 7% in data set [6].

For the compound `Cc1ncn(CC(F)F)c1NC(=O)[C@H]1CCC[C@@H](N(C)C(=O)c2cccc(C(F)(F)F)c2)C1`, the EC50 in data set [1] is 0.063 µM. Besides, in data set [2], the Emax stood at 105%. Besides, the metabolised at 0.5 h, 20 µM stood at 64% in data set [3], 59% in data set [4], 38% in data set [5] and 58% in data set [6].

In the case of `Cc1ncn(CC2CC2)c1NC(=O)[C@H]1CCC[C@@H](N(C)C(=O)c2cccc(C(F)(F)F)c2)C1`, the EC50 in data set [1] stood at 0.052 µM. Also, in data set [2], the Emax turned out to be 118%. For the same compound, the metabolised at 0.5 h, 20 µM in data set [3] came out at 97%; in data set [4], 88%; in data set [5], 66%; in data set [6] it was 72%.

Take `CN(C(=O)c1cccc(C(F)(F)F)c1)[C@@H]1CCO[C@H](c2nnc(-c3cnc4n3CCC4)[nH]2)C1`: in data set [1], the EC50 was 0.053 µM. Further, the Emax in data set [2] was 107%. Also, the metabolised at 0.5 h, 20 µM was determined as 39% in data set [3], 16% in data set [4], 7% in data set [5] and 18% in data set [6].

`Cc1ncn(C)c1-c1nnc([C@@H]2C[C@H](N(C)C(=O)c3cccc(OC(F)(F)F)c3)CCO2)[nH]1`: the metabolised at 0.5 h, 20 µM in data set [3] stood at 39%; in data set [4] it was 14%; in data set [5], 16%; in data set [6], 10%.

As for `CN(C(=O)c1cccc(Cl)c1)[C@@H]1CCO[C@H](c2nnc(-c3cnc4ccccn34)[nH]2)C1`, the EC50 in data set [1] came to 0.035 µM. Moreover, in data set [2], the Emax stood at 102%. For the same compound, the metabolised at 0.5 h, 20 µM in data set [3] stood at 66%; in data set [4] it was 23%; in data set [5] it was 46%; in data set [6] it was 29%.

For the compound `Cc1ncn(C2CCC2)c1-c1nnc([C@@H]2C[C@H](N(C)C(=O)c3cccc(C(F)(F)F)c3)CCO2)[nH]1`, the EC50 in data set [1] was found to be 0.016 µM. In addition, the Emax in data set [2] turned out to be 121%. Besides, the metabolised at 0.5 h, 20 µM in data set [3] stood at 46%; in data set [4] it was 13%; in data set [5], 48%; in data set [6], 82%.

Take `Cc1ncn(CC(F)(F)F)c1NC(=O)[C@H]1CCC[C@@H](N(C)C(=O)c2cccc(OC(F)(F)F)c2)C1`: the concentration giving a half-maximal response (EC50) in data set [1] was determined as 0.11 µM. Also, the Emax in data set [2] was 114%. In addition, the metabolised at 0.5 h, 20 µM in data set [3] is 86%; in data set [4], 56%; in data set [5], 51%; in data set [6], 76%.

As to `Cc1ncn(C)c1NC(=O)[C@H]1CCC[C@@H](N(C)C(=O)c2cccc(OC(F)(F)F)c2)C1`, in data set [1], the EC50 is 0.071 µM. In data set [2], the maximal response (Emax) is 104%. Also, the metabolised at 0.5 h, 20 µM is 90% in data set [3], 37% in data set [4], 40% in data set [5] and 42% in data set [6].

`Cc1ncn(C(C)C)c1NC(=O)[C@H]1CCC[C@@H](N(C)C(=O)c2cccc(C(F)(F)F)c2)C1`: the EC50 in data set [1] is 0.031 µM. The Emax in data set [2] was found to be 115%. Besides, the metabolised at 0.5 h, 20 µM in data set [3] came to 76%; in data set [4], 52%; in data set [5], 33%; in data set [6], 48%.

As to `Cc1ncn(CC#N)c1NC(=O)[C@H]1CCC[C@@H](N(C)C(=O)c2cccc(C(F)(F)F)c2)C1`, the concentration for a half-maximal effect (EC50) in data set [1] is 0.093 µM. In addition, the Emax in data set [2] is 96%. Besides, the metabolised at 0.5 h, 20 µM in data set [3] amounted to 56%; in data set [4], 21%; in data set [5] it was 6%; in data set [6] it was 26%.

Turning to `Cc1ncn(CC(F)(F)F)c1NC(=O)[C@H]1CCC[C@@H](N(C)C(=O)c2cccc(C(F)(F)F)c2)C1`, in data set [1], the EC50 stood at 0.081 µM. Moreover, the Emax in data set [2] came out at 114%. In addition, the metabolised at 0.5 h, 20 µM is 67% in data set [3], 59% in data set [4], 38% in data set [5] and 62% in data set [6].

Consider `CN(C(=O)c1cccc(C(F)(F)F)c1)[C@@H]1CCO[C@H](c2nnc(-c3cnc4n3CCOC4)[nH]2)C1`, for which the EC50 in data set [1] came out at 0.102 µM. For the same compound, the Emax in data set [2] worked out at 108%. Further, the metabolised at 0.5 h, 20 µM in data set [3] came to 27%; in data set [4], 28%; in data set [5] it was 17%; in data set [6], 12%.

Turning to `CN(C(=O)c1cccc(C(F)(F)F)c1)[C@@H]1CCC[C@H](c2nnc(-c3cnc4n3CCOC4)[nH]2)C1`, in data set [1], the EC50 was 0.032 µM. Moreover, in data set [2], the Emax was 102%. In addition, the metabolised at 0.5 h, 20 µM in data set [3] was found to be 70%; in data set [4] it was 80%; in data set [5], 52%; in data set [6] it was 84%.

`Cc1ncn(CC2CN(C)C2)c1NC(=O)[C@H]1CCC[C@@H](N(C)C(=O)c2cccc(C(F)(F)F)c2)C1`: the EC50 in data set [1] was determined as 0.147 µM. In addition, the Emax in data set [2] amounted to 103%. Besides, the metabolised at 0.5 h, 20 µM is 38% in data set [3], 29% in data set [4], 24% in data set [5] and 20% in data set [6].

Take `Cc1ncn(C)c1-c1nnc([C@H]2CCC[C@@H](N(C)C(=O)c3cccc(C(F)(F)F)c3)C2)[nH]1`: the EC50 in data set [1] came to 0.011 µM. Moreover, in data set [2], the maximal response (Emax) was 117%. In addition, the metabolised at 0.5 h, 20 µM in data set [3] came out at 64%; in data set [4], 43%; in data set [5], 46%; in data set [6], 67%.

With `Cc1ncn(CC(F)F)c1NC(=O)[C@H]1CCC[C@@H](N(C)C(=O)c2cccc(Cl)c2)C1`, in data set [1], the EC50 turned out to be 0.104 µM. Also, the maximal effect (Emax) in data set [2] is 99%. In addition, the metabolised at 0.5 h, 20 µM in data set [3] stood at 54%; in data set [4], 79%; in data set [5] it was 19%; in data set [6] it was 51%.

For `Cc1ncc(-c2nnc([C@H]3CCC[C@@H](N(C)C(=O)c4cccc(C(F)(F)F)c4)C3)[nH]2)n1C`, the EC50 in data set [1] amounted to 0.046 µM. Besides, the Emax in data set [2] amounted to 98%. Also, the metabolised at 0.5 h, 20 µM in data set [3] came out at 53%; in data set [4], 41%; in data set [5], 22%; in data set [6] it was 69%.

For the compound `Cc1ncn(CC2CC2)c1-c1nnc([C@@H]2C[C@H](N(C)C(=O)c3cccc(C(F)(F)F)c3)CCO2)[nH]1`, the EC50 in data set [1] is 0.014 µM. Also, the Emax in data set [2] stood at 123%. Also, the metabolised at 0.5 h, 20 µM in data set [3] was found to be 83%; in data set [4], 64%; in data set [5], 63%; in data set [6] it was 69%.

(Values after ChEMBL document CHEMBL4627259, “Discovery of LY3325656: A GPR142 agonist suitable for clinical testing in human” (Bioorg Med Chem Lett, 2020).)
